# Reference: ChEMBL document CHEMBL4477200, “Design, Synthesis, and Preclinical Evaluation of 4-Substituted-5-methyl-furo[2,3-d]pyrimidines as Microtubule Targeting Agents That Are Effective against Multidrug Resistant Cancer Cells” (J Med Chem, 2016)
# The source made the active and inactive calls. The rule behind the calls is not given here.
# Experiments:
# Tubulin (Bos taurus) = Tubulin (Bos taurus) (UniProt Q6B856+Q862L2+Q862F3); assay: Displacement of [3H]colchicine from tubulin in bovine brain homogenate at 1 uM incubated for 10 mins by DEAE-cellulose filter assay; format: tissue-based
# K562 = assay: Cytotoxicity against human K562 cells assessed as growth inhibition after 48 hrs by SRB assay; format: functional; settings: K562, 48 h
# MOLT-4 = assay: Cytotoxicity against human MOLT4 cells assessed as growth inhibition after 48 hrs by SRB assay; format: functional; settings: MOLT-4, 48 h
# RPMI-8226 = assay: Cytotoxicity against human RPMI8226 cells assessed as growth inhibition after 48 hrs by SRB assay; format: functional; settings: RPMI-8226, 48 h
# SR = assay: Cytotoxicity against human SR cells assessed as growth inhibition after 48 hrs by SRB assay; format: functional
# HOP-62 = assay: Cytotoxicity against human HOP62 cells assessed as growth inhibition after 48 hrs by SRB assay; format: functional; settings: HOP-62, 48 h
# HOP-92 = assay: Cytotoxicity against human HOP92 cells assessed as growth inhibition after 48 hrs by SRB assay; format: functional; settings: HOP-92, 48 h
# NCI-H226 = assay: Cytotoxicity against human NCI-H226 cells assessed as growth inhibition after 48 hrs by SRB assay; format: functional; settings: NCI-H226, 48 h
# NCI-H23 = assay: Cytotoxicity against human NCI-H23 cells assessed as growth inhibition after 48 hrs by SRB assay; format: functional; settings: NCI-H23, 48 h
# NCI-H522 = assay: Cytotoxicity against human NCI-H522 cells assessed as growth inhibition after 48 hrs by SRB assay; format: functional; settings: NCI-H522, 48 h
# HCC 2998 = assay: Cytotoxicity against human HCC2998 cells assessed as growth inhibition after 48 hrs by SRB assay; format: functional; settings: HCC 2998, 48 h
# HCT-15 = assay: Cytotoxicity against human HCT15 cells assessed as growth inhibition after 48 hrs by SRB assay; format: functional; settings: HCT-15, 48 h
# HT-29 = assay: Cytotoxicity against human HT-29 cells assessed as growth inhibition after 48 hrs by SRB assay; format: functional; settings: HT-29, 48 h
# KM12 = assay: Cytotoxicity against human KM12 cells assessed as growth inhibition after 48 hrs by SRB assay; format: functional; settings: KM12, 48 h
# SW-620 = assay: Cytotoxicity against human SW620 cells assessed as growth inhibition after 48 hrs by SRB assay; format: functional; settings: SW-620, 48 h
# SF-268 = assay: Cytotoxicity against human SF268 cells assessed as growth inhibition after 48 hrs by SRB assay; format: functional; settings: SF-268, 48 h
# SF-295 = assay: Cytotoxicity against human SF295 cells assessed as growth inhibition after 48 hrs by SRB assay; format: functional; settings: SF-295, 48 h
# SNB-19 = assay: Cytotoxicity against human SNB19 cells assessed as growth inhibition after 48 hrs by SRB assay; format: functional; settings: SNB-19, 48 h
# SNB-75 = assay: Cytotoxicity against human SNB75 cells assessed as growth inhibition after 48 hrs by SRB assay; format: functional; settings: SNB-75, 48 h
# U-251 = assay: Cytotoxicity against human U251 cells assessed as growth inhibition after 48 hrs by SRB assay; format: functional; settings: U-251, 48 h
# Malme-3M = assay: Cytotoxicity against human MALME-3M cells assessed as growth inhibition after 48 hrs by SRB assay; format: functional
# M14 = assay: Cytotoxicity against human M14 cells assessed as growth inhibition after 48 hrs by SRB assay; format: functional; settings: M14, 48 h
# MDA-MB-435 = assay: Cytotoxicity against human MDA-MB-435 cells assessed as growth inhibition after 48 hrs by SRB assay; format: functional, cell-based
# SK-MEL-28 = assay: Cytotoxicity against human SK-MEL-28 cells assessed as growth inhibition after 48 hrs by SRB assay; format: functional; settings: SK-MEL-28, 48 h
# SK-MEL-5 = assay: Cytotoxicity against human SK-MEL-5 cells assessed as growth inhibition after 48 hrs by SRB assay; format: functional; settings: SK-MEL-5, 48 h
# UACC-62 = assay: Cytotoxicity against human UACC62 cells assessed as growth inhibition after 48 hrs by SRB assay; format: functional; settings: UACC-62, 48 h
# IGROV-1 = assay: Cytotoxicity against human IGROV1 cells assessed as growth inhibition after 48 hrs by SRB assay; format: functional; settings: IGROV-1, 48 h
# OVCAR-8 = assay: Cytotoxicity against human OVCAR8 cells assessed as growth inhibition after 48 hrs by SRB assay; format: functional; settings: OVCAR-8, 48 h
# 786-0 = assay: Cytotoxicity against human 786-0 cells assessed as growth inhibition after 48 hrs by SRB assay; format: functional; settings: 786-0, 48 h
# ACHN = assay: Cytotoxicity against human ACHN cells assessed as growth inhibition after 48 hrs by SRB assay; format: functional
# RXF 393 = assay: Cytotoxicity against human RXF393 cells assessed as growth inhibition after 48 hrs by SRB assay; format: functional; settings: RXF 393, 48 h
# SN12C = assay: Cytotoxicity against human SN12C cells assessed as growth inhibition after 48 hrs by SRB assay; format: functional
# UO-31 = assay: Cytotoxicity against human UO31 cells assessed as growth inhibition after 48 hrs by SRB assay; format: functional; settings: UO-31, 48 h
# PC-3 = assay: Cytotoxicity against human PC3 cells assessed as growth inhibition after 48 hrs by SRB assay; format: functional; settings: PC-3, 48 h
# DU-145 = assay: Cytotoxicity against human DU145 cells assessed as growth inhibition after 48 hrs by SRB assay; format: functional; settings: DU-145, 48 h
# Hs-578T = assay: Cytotoxicity against human Hs 578T cells assessed as growth inhibition after 48 hrs by SRB assay; format: functional
# BT-549 = assay: Cytotoxicity against human BT549 cells assessed as growth inhibition after 48 hrs by SRB assay; format: functional; settings: BT-549, 48 h
# SK-OV-3 [1] = assay: Antiproliferative activity against multidrug resistant human SKOV3 cells expressing MDR1-M6/6 after 48 hrs by SRB assay; format: functional, cell-based; settings: SK-OV-3, 48 h
# Summary of the method: (§1)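 SRB assay; IC50 is the mean of three independent experiments, each run in triplicate. Cells were kept at 37 °C under 5% CO2. HeLa and SK-OV-3 lines (parental and MDR1-M6/6) were grown in Basal Medium Eagle with 10% FBS, 1% GlutaMAX and 50 µg/mL gentamycin. HeLa WTβIII was grown in DMEM with 10% FBS.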
# HeLa [2] = assay: Antiproliferative activity against multidrug resistant human HeLa cells expressing wild type beta3 tubulin after 48 hrs by SRB assay; format: functional, cell-based; summary of the method: as §1
# SK-OV-3 [3] = assay: Relative ratio of IC50 for human SKOV3 cells expressing MDR1-M6/6 to IC50 for human SKOV3 cells; format: functional
# Summary of the method: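 Rr is the IC50 in Pgp-expressing SK-OV-3 MDR1-M6/6 cells divided by the IC50 in parental SK-OV-3 cells. Both IC50s come from the SRB assay, averaging three independent experiments run in triplicate.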
# HeLa [4] = assay: Relative ratio of IC50 for human HeLa cells expressing wild type beta3 tubulin to IC50 for human HeLa cells; format: functional
# [5] = tested on: Tubulin (Rattus norvegicus); assay: Induction of microtubule depolymerization in rat A10 cells at 2 times EC50 incubated for 18 hrs by indirect immunofluorescence analysis
smiles,measurement,setting,value
COc1ccc(N(C)c2ncnc3occ(C)c23)cc1,inhibition,Tubulin (Bos taurus),71%
same,GI50,K562,< 0.01 µM
same,GI50,MOLT-4,< 0.01 µM
same,GI50,RPMI-8226,< 0.01 µM
same,GI50,SR,< 0.01 µM
same,GI50,HOP-62,0.0184 µM
same,GI50,HOP-92,0.0625 µM
same,GI50,NCI-H226,< 0.01 µM
same,GI50,NCI-H23,< 0.01 µM
same,GI50,NCI-H522,< 0.01 µM
same,GI50,HCC 2998,< 0.01 µM
same,GI50,HCT-15,< 0.01 µM
same,GI50,HT-29,< 0.01 µM
same,GI50,KM12,< 0.01 µM
same,GI50,SW-620,< 0.01 µM
same,GI50,SF-268,0.0101 µM
same,GI50,SF-295,< 0.01 µM
same,GI50,SNB-19,< 0.01 µM
same,GI50,SNB-75,< 0.01 µM
same,GI50,U-251,< 0.01 µM
same,GI50,Malme-3M,0.0387 µM
same,GI50,M14,< 0.01 µM
same,GI50,MDA-MB-435,<0.01 µM
same,GI50,SK-MEL-28,< 0.01 µM
same,GI50,SK-MEL-5,< 0.01 µM
same,GI50,UACC-62,0.0296 µM
same,GI50,IGROV-1,< 0.01 µM
same,GI50,OVCAR-8,< 0.01 µM
same,GI50,786-0,< 0.01 µM
same,GI50,ACHN,0.0225 µM
same,GI50,RXF 393,< 0.01 µM
same,GI50,SN12C,< 0.01 µM
same,GI50,UO-31,< 0.01 µM
same,GI50,PC-3,< 0.01 µM
same,GI50,DU-145,< 0.01 µM
same,GI50,Hs-578T,< 0.01 µM
same,GI50,BT-549,0.0596 µM
same,IC50,SK-OV-3 [1],0.0084 µM
same,IC50,HeLa [2],0.0081 µM
same,Ratio IC50,SK-OV-3 [3],1.1
same,Ratio IC50,HeLa [4],0.9
same,Activity,[5],Active
